Reference: ChEMBL document CHEMBL1250467, “Design, synthesis, and anticonvulsant activity of new N-Mannich bases derived from spirosuccinimides and spirohydantoins” (Bioorg Med Chem, 2010)
Activity calls are given as the source filed them. No cut-off for these calls is given here.

Legend:
Rattus norvegicus [1] = assay: Anticonvulsant activity in po dosed Sprague-Dawley rat assessed as protection against maximal electroshock-induced seizures; type: functional
Procedure, shortened: (§1)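 Male Sprague–Dawley rats dosed orally (0.5% methylcellulose/water suspension), groups of eight, tested at the previously estimated time of peak effect. Doses varied until at least three points lay in the 10–90% range of protection (MES, scPTZ) or minimal rotarod neurotoxicity. ED50/TD50 with 95% confidence intervals came from regression; PI = TD50/ED50.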

Rattus norvegicus [2] = species: Rattus norvegicus; assay: Protection index, ratio of TD50 for Sprague-Dawley rat by rotarod test to ED50 for Sprague-Dawley rat by maximal electroshock test; type: functional; procedure, shortened: as §1
Mus musculus [3] = assay: Neurotoxicity in ip dosed CF1 albino mouse assessed as dose required to cause toxicity after 4 hrs by rotarod test; type: organism-based; settings: in vivo
Procedure, shortened: (§2)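 Male CF-1 mice; compounds suspended in 0.5% methylcellulose/water and injected ip at 30, 100 and 300 mg/kg. MES, scPTZ (pentylenetetrazole 85 mg/kg sc at the test time) and rotarod neurotoxicity were scored at 0.5 and 4 h. Value is the lowest dose active or toxic in half or more of the animals; signs such as ataxia or tremor were recorded.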

Rattus norvegicus [4] = assay: Anticonvulsant activity in Sprague-Dawley rat assessed as protection against maximal electroshock-induced seizures at 30 mg/kg po after 0.25 hrs; type: functional
Procedure, shortened: (§3)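 Male Sprague–Dawley rats, four per group, given 30 mg/kg orally as a 0.5% methylcellulose/water suspension. MES protection scored at 0.25, 0.5, 1, 2 and 4 h after dosing, motor impairment checked in parallel; data are the number of the four rats protected.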

Mus musculus [5] = assay: Anticonvulsant activity in CF1 albino mouse assessed as protection against subcutaneous pentylenetetrazole-induced seizures at 300 mg/kg, ip after 4 hrs; type: functional, organism-based; parameters: dose 300 mg/kg; procedure, shortened: as §2
[6] = Displacement of [3H]batrachotoxin from neurotoxin site 2 of voltage-gated sodium channel in rat forebrain tissue; settings: read-out: IC50
Rattus norvegicus [7] = assay: Anticonvulsant activity in Sprague-Dawley rat assessed as protection against maximal electroshock-induced seizures at 30 mg/kg po after 1 hr; type: functional; procedure, shortened: as §3
Mus musculus [8] = assay: Anticonvulsant activity in CF1 albino mouse assessed as protection against subcutaneous pentylenetetrazole-induced seizures at 300 mg/kg, ip after 0.5 hrs; type: functional, organism-based; parameters: dose 300 mg/kg; procedure, shortened: as §2
Mus musculus [9] = assay: Anticonvulsant activity in CF1 albino mouse assessed as protection against maximal electroshock-induced seizures at 300 mg/kg, ip after 0.5 hrs; type: functional, organism-based; parameters: dose 300 mg/kg; procedure, shortened: as §2
Rattus norvegicus [10] = assay: Anticonvulsant activity in Sprague-Dawley rat assessed as protection against maximal electroshock-induced seizures at 30 mg/kg po after 4 hrs; type: functional; procedure, shortened: as §3
Rattus norvegicus [11] = assay: Anticonvulsant activity in Sprague-Dawley rat assessed as protection against maximal electroshock-induced seizures at 30 mg/kg po after 0.5 hrs; type: functional; procedure, shortened: as §3
[12] = Neurotoxicity in po dosed Sprague-Dawley rat by rotarod test; type: toxicity, organism-based; settings: in vivo; procedure, shortened: as §1
Rattus norvegicus [13] = assay: Anticonvulsant activity in Sprague-Dawley rat assessed as protection against maximal electroshock-induced seizures at 30 mg/kg po after 2 hrs; type: functional; procedure, shortened: as §3
Mus musculus [14] = assay: Neurotoxicity in ip dosed CF1 albino mouse assessed as dose required to cause toxicity after 0.5 hrs by rotarod test; type: organism-based; settings: in vivo; procedure, shortened: as §2
Mus musculus [15] = assay: Anticonvulsant activity in ip dosed CF1 albino mouse assessed as dose required to protect against maximal electroshock-induced seizures after 4 hrs; type: functional; procedure, shortened: as §2
Rattus norvegicus [16] = assay: Anticonvulsant activity in po dosed Sprague-Dawley rat assessed as time required to peak protection against seizures; type: functional
Mus musculus [17] = assay: Neurotoxicity in CF1 albino mouse at 300 mg/kg, ip after 4 hrs by rotarod test; type: toxicity, organism-based; parameters: dose 300 mg/kg, route intraperitoneal; settings: in vivo; procedure, shortened: as §2
Mus musculus [18] = assay: Anticonvulsant activity in ip dosed CF1 albino mouse assessed as dose required to protect against subcutaneous pentylenetetrazole-induced seizures after 0.5 hrs; type: functional; procedure, shortened: as §2
Mus musculus [19] = assay: Anticonvulsant activity in ip dosed CF1 albino mouse assessed as dose required to protect against maximal electroshock-induced seizures after 0.5 hrs; type: functional; procedure, shortened: as §2
Mus musculus [20] = assay: Neurotoxicity in CF1 albino mouse assessed as unable to grasp rotarod at 300 mg/kg, ip after 4 hrs by rotarod test; type: toxicity, organism-based; parameters: dose 300 mg/kg, route intraperitoneal; settings: in vivo; procedure, shortened: as §2
Mus musculus [21] = assay: Anticonvulsant activity in CF1 albino mouse assessed as protection against maximal electroshock-induced seizures at 300 mg/kg, ip after 4 hrs; type: functional, organism-based; parameters: dose 300 mg/kg; procedure, shortened: as §2
Mus musculus [22] = assay: Anticonvulsant activity in CF1 albino mouse assessed as protection against electrically-induced seizure at 100 mg/kg, ip after 2 hrs by 6Hz psychomotor seizure test; type: functional, organism-based; parameters: dose 100 mg/kg
Procedure, shortened: (§4)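 Male CF-1 mice, compound suspended in 0.5% methylcellulose/water, given ip at 100 mg/kg; four mice per time point (0.25, 0.5, 1, 2, 4 h). Corneal stimulation with 0.2 ms monopolar rectangular pulses at 6 Hz for 3 s from a constant-current device, mice manually restrained. A mouse counted as protected if normal exploratory behaviour resumed within 10 s; motor impairment was noted alongside.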

Mus musculus [23] = assay: Anticonvulsant activity in CF1 albino mouse assessed as protection against electrically-induced seizure at 100 mg/kg, ip after 0.5 hrs by 6Hz psychomotor seizure test; type: functional, organism-based; parameters: dose 100 mg/kg; procedure, shortened: as §4
Mus musculus [24] = assay: Anticonvulsant activity in CF1 albino mouse assessed as protection against electrically-induced seizure at 100 mg/kg, ip after 0.25 hrs by 6Hz psychomotor seizure test; type: functional, organism-based; parameters: dose 100 mg/kg; procedure, shortened: as §4
Mus musculus [25] = assay: Anticonvulsant activity in CF1 albino mouse assessed as protection against electrically-induced seizure at 100 mg/kg, ip after 4 hrs by 6Hz psychomotor seizure test; type: functional; settings: route intraperitoneal; procedure, shortened: as §4
Rattus norvegicus [26] = assay: Anticonvulsant activity in Sprague-Dawley rat assessed as protection against pilocarpine-induced status epilepticus at 600 mg/kg, ip; type: functional, organism-based; parameters: dose 600 mg/kg
Procedure, shortened: (§5)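 Male Sprague–Dawley rats (150–180 g) received compound ip at 600 mg/kg, then a challenge dose of pilocarpine. Seizure severity graded on the Racine scale; rats were scored as protected or not, and body weight change was taken 24 h after the first stage III seizure.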

Rattus norvegicus [27] = assay: Toxicity in Sprague-Dawley rat assessed as change in body weight at 600 mg/kg, ip measured after 24 hrs of clonus of one of the fore limbs seizure stage in protected rat; type: organism-based; parameters: dose 600 mg/kg, route intraperitoneal; settings: in vivo; procedure, shortened: as §5
Rattus norvegicus [28] = assay: Anticonvulsant activity in Sprague-Dawley rat assessed as protection against pilocarpine-induced status epilepticus at 600 mg/kg, ip measured after clonus of one of the fore limbs seizure stage; type: functional, organism-based; parameters: dose 600 mg/kg; procedure, shortened: as §5
Rattus norvegicus [29] = assay: Toxicity in Sprague-Dawley rat assessed as change in body weight at 600 mg/kg, ip measured after 24 hrs of clonus of one of the fore limbs seizure stage in non-protected rat; type: organism-based; parameters: dose 600 mg/kg, route intraperitoneal; settings: in vivo; procedure, shortened: as §5
Mus musculus [30] = assay: Anticonvulsant activity in CF1 albino mouse assessed as protection against electrically-induced seizure at 100 mg/kg, ip after 1 hr by 6Hz psychomotor seizure test; type: functional; procedure, shortened: as §4

| SMILES | ED50 (Rattus norvegicus [1]) | PI (Rattus norvegicus [2]) | Activity (Mus musculus [3]) | Activity (Rattus norvegicus [4]) | Activity (Mus musculus [5]) | Activity (Rattus norvegicus [7]) | Activity (Mus musculus [8]) | Activity (Mus musculus [9]) | Activity (Rattus norvegicus [10]) | Activity (Rattus norvegicus [11]) | Activity (Rattus norvegicus [13]) | Activity (Mus musculus [14]) | Activity (Mus musculus [15]) | also measured |
| --- | --- | --- | --- | --- | --- | --- | --- | --- | --- | --- | --- | --- | --- | --- |
| O=C1CC2(CCc3ccccc3C2)C(=O)N1CCN1CCN(c2cccc(C(F)(F)F)c2)CC1 (stereo not drawn) | 205 mg/kg | 1.95 | – | – | – | – | – | – | – | – | – | – | – | – |
| O=C1NC2(CCc3ccccc3C2)C(=O)N1CN1CCN(c2ccccc2)CC1 (stereo not drawn) | 1.88 mg/kg | >256.78 | 300 mg/kg | 25% | inactive | 50% | inactive | inactive | 100% | 50% | 100% | 300 mg/kg | 30 mg/kg | IC50 [6]: 9.35 µM; TD50 [12]: > 500 mg/kg; Time (Rattus norvegicus [16]): 6 h |
| O=C1CC2(CCc3ccccc3C2)C(=O)N1CN1CCN(CCO)CC1 (stereo not drawn) | – | – | – | 25% | inactive | inactive | – | – | 50% | 25% | 25% | – | 100 mg/kg | Activity (Mus musculus [17]): Non-toxic; Activity (Mus musculus [18]): 300 mg/kg; Activity (Mus musculus [19]): 100 mg/kg; Activity (Mus musculus [20]): Non-toxic |
| O=C1CC2(CCc3ccccc3C2)C(=O)N1CCN1CCN(c2cccc(Cl)c2)CC1 (stereo not drawn) | 23 mg/kg | 2.6 | – | – | – | – | – | – | – | – | – | – | – | – |
| O=C1CC2(CCc3ccccc3C2)C(=O)N1CN1CCN(c2ccccc2)CC1 (stereo not drawn) | – | – | 300 mg/kg | – | inactive | – | inactive | inactive | – | – | – | 100 mg/kg | – | Activity (Mus musculus [21]): inactive |
| O=C1NC2(CCc3ccccc3C2)C(=O)N1CN1CCN(c2cccc(Cl)c2)CC1 (stereo not drawn) | – | – | 30 mg/kg | – | inactive | – | inactive | inactive | – | – | – | 30 mg/kg | 100 mg/kg | – |
| O=C1CC2(CCc3ccccc3C2)C(=O)N1CN1CCN(c2cccc(Cl)c2)CC1 (stereo not drawn) | 19.6 mg/kg | 25.55 | – | inactive | inactive | 25% | inactive | – | 50% | inactive | 50% | 300 mg/kg | 100 mg/kg | Activity (Mus musculus [22]): inactive; Activity (Mus musculus [23]): inactive; Activity (Mus musculus [17]): Non-toxic; IC50 [6]: 2.45 µM; Activity (Mus musculus [24]): inactive; Activity (Mus musculus [25]): 50%; Activity (Mus musculus [19]): 300 mg/kg; Activity (Rattus norvegicus [26]): inactive; Activity (Rattus norvegicus [27]): Non-toxic; TD50 [12]: > 500 mg/kg; Activity (Rattus norvegicus [28]): inactive; Time (Rattus norvegicus [16]): 6 h; Activity (Rattus norvegicus [29]): 20.6 g; Activity (Mus musculus [30]): inactive |
